Screening data from PubChem BioAssay.
DAT uptake mod: changed human dopamine transporter uptake under cocaine IC80. LLC-PK1 hDAT cells, [14C]-dopamine uptake with cocaine IC80; actives deviate in either direction. Q01959. 110,000 compounds, 1.3% hits. B-score at 10 µM;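 active means Z score or B-score, a plate-position-corrected score, falls beyond the plate's 99.7% confidence bounds, in either direction; inactive means both scores lie inside the 99.7% bounds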;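 further: scored against the spread of the other compound wells on the same plate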
Target sequence (Q01959 whole entry, looked up): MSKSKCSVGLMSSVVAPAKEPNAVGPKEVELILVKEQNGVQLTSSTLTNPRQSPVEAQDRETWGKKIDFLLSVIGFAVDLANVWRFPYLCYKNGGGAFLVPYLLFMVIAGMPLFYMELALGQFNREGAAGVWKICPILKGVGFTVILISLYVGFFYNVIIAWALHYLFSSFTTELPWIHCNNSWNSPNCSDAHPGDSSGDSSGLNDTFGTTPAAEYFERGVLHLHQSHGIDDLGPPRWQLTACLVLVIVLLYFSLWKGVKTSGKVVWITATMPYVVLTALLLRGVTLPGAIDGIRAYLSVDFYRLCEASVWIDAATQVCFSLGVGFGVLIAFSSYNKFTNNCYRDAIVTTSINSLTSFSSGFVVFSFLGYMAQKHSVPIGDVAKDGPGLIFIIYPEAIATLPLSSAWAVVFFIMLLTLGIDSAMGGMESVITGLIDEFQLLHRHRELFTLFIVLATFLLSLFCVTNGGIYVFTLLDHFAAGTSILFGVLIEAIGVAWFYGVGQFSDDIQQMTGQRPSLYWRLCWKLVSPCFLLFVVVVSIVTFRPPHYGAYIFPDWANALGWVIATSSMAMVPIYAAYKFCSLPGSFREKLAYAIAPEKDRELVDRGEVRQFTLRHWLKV
D1 mod: D1 dopamine receptor (human) allosteric modulation | P21728 | HEK293 D1, CRE-luciferase, dopamine EC30 potentiation; actives deviate in either direction | B-score at 10 µM | 58,000 compounds, 5.9% hits | AID 641;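 active means luminescence count or its row- and column-corrected plate score outside the 99.7% band of the plate's sample wells, on either side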
M1 antag: M1 muscarinic receptor (rat) antagonism; CHO-M1 cells, Fluo-4 calcium, ACh EC80 antagonist mode; hits give low values; B-score at 10 µM; 64,000 compounds, 3.4% hits; AID 628; P08482;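 active means calcium fluorescence response, raw or row-and-column corrected B-score, differing from the plate sample mean either way at a set confidence level, mostly lower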
Jurkat tox 60K: cytotoxicity toward Jurkat cells. Jurkat E6.1 viability, ATP luminescence, 48 h. inhibition, % at 4 µM. 56,000 compounds, 1.2% hits;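 active means inhibition above the mean inhibition of all tested compounds plus 3 SD, cut at about 28% in these data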
HEK293 NFkB inh: inhibitors of the PMA/ionomycin-induced NF-kB reporter in HEK293 cells; HEK-293 NF-kB luciferase reporter, luminescence; inhibition, % at 3 µM; 62,000 compounds, 0.21% hits;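 active means inhibition above the mean of all tested compounds plus 3 SD, cut at about 40% in these data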;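 further: 0% = stimulated DMSO wells and 100% = 10 µM reference inhibitor 5653914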
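Timing: 1 h pretreatment, 16 h stimulation, 37 °C; system: HEK-293 cells with stable firefly luciferase reporter driven by four HIV NF-kB elements; doses: 3 µM once, 0.30% DMSO; measured by: luciferase luminescence; control set: DMSO and 10 µM reference inhibitor; repeats: single test; reagent: PMA plus ionomycin mix as NF-kB-activating stimulus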
M1 agonist: agonists of M1 muscarinic receptor; B-score at 10 µM; CHO-M1 cells, Fluo-4 calcium fluorescence, agonist mode; hits give high values; 64,000 compounds, 3% hits;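 active means fluorescence rise, raw or as B-score row- and column-corrected plate score, outside the 99.7% band of its plate's samples, either direction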
M1 agonist conf: confirmation of rat M1 muscarinic receptor agonists; shares compounds with M1 agonist; fluorescence change (max-min) at 10 µM; CHO-M1 cells, Fluo-4 calcium fluorescence, agonist mode; actives lie on both sides; 1,700 compounds, 19% hits;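 active means fluorescence change differs from the solvent-only DMSO control mean at a set confidence level in both duplicate runs; inconclusive means differs from solvent-only control mean in just one of two runs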;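 further: an EC20 dose of acetylcholine follows compound addition during the same imaging run; raw fluorescence intensity difference in instrument units with no normalization to controls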
M4 agonist ctr: activates rat M4 receptor in counter-screen for M1 agonists; shares compounds with M1 agonist; CHO M4/Gqi5 cells, Fluo-4 calcium fluorescence, agonist mode; actives lie on both sides; fluorescence change (max-min) at 10 µM; 1,700 compounds, 9% hits;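 active means fluorescence change differing from the plate's solvent-only control wells at 99.7% confidence in both duplicates, whether higher or lower; inconclusive means differs from solvent controls in only one of two duplicates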
M1 antag conf: confirmation of rat M1 muscarinic receptor antagonists; CHO-M1 cells, Fluo-4 calcium, ACh EC80 antagonism; hits give low values; AID 677; calcium response (max-min fluorescence) at 10 µM; 1,700 compounds, 43% hits; shares compounds with M1 antag;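 active means calcium response below the same-plate mean of wells given acetylcholine alone at its 80%-effect dose, minus 3 SD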;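 further: raw fluorescence intensity difference in arbitrary instrument units and not normalized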
mGluR4 antag: selectivity test for M1 antagonists: human mGluR4 receptor; shares compounds with M1 antag; CHO-mGluR4 calcium flux, Fluo-4 fluorescence, glutamate EC80; hits give low values; fluorescence response (max-min) at 10 µM; 1,700 compounds, 0.9% hits;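 active means fluorescence response below the plate's average for near-maximal glutamate wells, less 3 SD of those wells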;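 further: raw unnormalized fluorescence span taken in the window right after glutamate addition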
D1 PAM confirm: confirmation of human D1 dopamine receptor allosteric modulators. shares compounds with D1 mod. HEK293 D1 CRE-luciferase, dopamine EC30 potentiation; hits give high values. luminescence at 10 µM. 2,200 compounds, 88% hits;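 active means luminescence in either of two replicates above the same-plate mean plus 3 SD of the low-dose dopamine control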
D1 ag no DA: activates D1 CRE-luciferase signal without dopamine present. shares compounds with D1 mod. HEK293 D1 CRE-luciferase, luminescence, no dopamine; hits give high values. luminescence at 10 µM. 1,900 compounds, 0.8% hits. AID 646; in the data active means luminescence above about 3900
Isoprot counter: alters isoproterenol CRE-luciferase response in HEK293 cells. shares compounds with D1 mod. AID 647. calls only at 10 µM. 2,200 compounds, 63% hits. HEK293 D1 CRE-luciferase, isoproterenol EC30 counter-screen;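 active means luminescence in either replicate above plate mean of wells with a partly effective reference agonist dose plus 3 SD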;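 further: isoproterenol raises cAMP through native beta-adrenoceptor Gs so signal bypasses D1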
Active calls of the source: *; i = inactive; ? = inconclusive; / = no result given; + = active, no number. Shown are actives, neighbours in structure and some others; about 7.6% of the full set was active somewhere.

SMILES	DAT uptake mod	D1 mod	M1 antag	Jurkat tox 60K	HEK293 NFkB inh	M1 agonist	M1 agonist conf	M4 agonist ctr	others
Cc1ccc2cc(CNC(C)C)c(=O)[nH]c2c1	0.31	/	1.5	/	/	-0.5	/	/
O=C1OCc2ccc(NC(=O)C3CCCCC3)cc21	-0.55	7.5*	-1	/	7	-3.3*	-36*	-69	D1 PAM confirm=7424;D1 ag no DA=1748;Isoprot counter=i
COc1cccc(CC(NC(C)=O)C(=O)NC2CCN(c3c4c(nc5ncnn35)CCC4)CC2)c1 (stereo not drawn)	/	0.49	0.031	-8	6	0.025	/	/
Cc1ccc(OCc2ccc(C(=O)Nc3nccs3)o2)cc1C	0.094	/	/	/	/	/	/	/
CCCN1CCN(CCCNC(=O)c2cc3c(=O)n(C)c4ccccc4c3n2C)CC1	-0.31	-0.0064	-4.3*	0	16	-3.1*	?	-36	M1 antag conf=497;mGluR4 antag=215
CCn1c(SCC(=O)Nc2ccccc2N2CCCCC2)nc2c1c(=O)n(C)c(=O)n2C	0.037	3.9*	-1.3	-4	9	2*	-17	-13	D1 PAM confirm=6828*;D1 ag no DA=1584;Isoprot counter=i
COCCOC(=O)c1[nH]c2c(c1C)C(=O)CC(c1ccccc1)C2 (stereo not drawn)	/	/	0.18	/	30	-0.18	/	/
Cc1ccc(CC2C(=O)N(c3ncccn3)C(=O)C2C)cc1 (stereo not drawn)	-1.3	0.41	-7*	8	-2	-3.7*	-27	-34	M1 antag conf=610;mGluR4 antag=254
CC1CCN(c2nc(-c3ccccc3)cc(C(F)(F)F)n2)CC1	-0.79	0.62	-0.12	/	11	1.3	/	/
O=C1CC(=O)C(n2cncn2)C(c2ccc(Cl)cc2)C1 (stereo not drawn)	-0.66	/	/	/	/	/	/	/
CC(=O)Nc1ccc(NC(=O)C(C)n2nc([N+](=O)[O-])c(Br)c2C)cc1 (stereo not drawn)	1.2	/	/	/	/	/	/	/
O=C(O)c1cc(-c2ccco2)nc2ccc(Br)cc12	-0.22	0.76	-17*	6	3	-2.5*	-2.5	5.1	M1 antag conf=659;mGluR4 antag=231
CCOc1ccccc1CN1C(=O)NC(C)(c2ccccc2)C1=O (stereo not drawn)	-1.5	-0.6	0.065	8	7	-0.31	/	/
COc1ccc(C2CC(=O)C(C=NCCN3CCNCC3)=C(O)C2)cc1OC (stereo not drawn)	-1.3	-0.35	-1	6	10	-1.8	/	/
CCC1Oc2ccccc2N(CC(=O)NCCCN2CCN(Cc3ccccc3)CC2)C1=O (stereo not drawn)	-1.8	-0.44	-1.1	-4	21	0.019	/	/
N=c1c2c3c(sc2nc2n1CCCCC2)CCCCC3	1.6	-0.58	-19*	/	-6	-3.3*	-24*	-37	M1 antag conf=15*;mGluR4 antag=281
COc1ccc(-c2cc(=O)oc3c(C)c(O)c(CN(C)C)cc23)cc1	0.37	3.6*	-0.021	5	6	6.4*	-0.86	-3.3	D1 PAM confirm=9264*;D1 ag no DA=1600;Isoprot counter=i
Cc1ccc(S(=O)(=O)c2cc3c(=O)n4ccccc4nc3n(Cc3ccco3)c2=N)cc1	0.83	5*	0.052	/	23	-2.4*	22	17	D1 PAM confirm=15320*;D1 ag no DA=2068;Isoprot counter=+
